Results from ChEMBL document CHEMBL2062453, “Lead optimization through VLAK protocol: new annelated pyrrolo-pyrimidine derivatives as antitumor agents” (2012).

Tests used:
Format in all cases: functional
[1] = tested on: TK-10; test: Cytotoxicity against human TK10 cells assessed as cell growth at 10 uM after 48 hrs by SRB assay relative to control; conditions: TK-10, 48 h, read-out: Activity
Method in brief: (§1)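 NCI single-dose primary screen across about 60 human tumour lines. Each line was inoculated and preincubated on microtiter plates, then exposed to one concentration of agent for 48 h. Growth is reported as percent growth (G%) of treated cells versus untreated control cells.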

[2] = tested on: OVCAR-5; test: Cytotoxicity against human OVCAR5 cells assessed as cell growth at 10 uM after 48 hrs by SRB assay relative to control; conditions: OVCAR-5, 48 h, read-out: Activity
[3] = tested on: Hs-578T; test: Cytotoxicity against human Hs578T cells assessed as cell growth at 10 uM after 48 hrs by SRB assay relative to control; conditions: read-out: Activity
Method in brief: (§2)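 NCI primary screen of about 60 human tumour lines. Cells inoculated and preincubated, then a single test concentration added and cultures incubated 48 h. Result given as percent growth (G%) of treated versus untreated control cells.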

[4] = tested on: COLO 205; test: Cytotoxicity against human COLO205 cells assessed as cell growth at 10 uM after 48 hrs by SRB assay relative to control; conditions: COLO 205, 48 h, read-out: Activity; method in brief: as §2
[5] = tested on: NCI-H23; test: Cytotoxicity against human NCI-H23 cells assessed as cell growth at 10 uM after 48 hrs by SRB assay relative to control; conditions: NCI-H23, 48 h, read-out: Activity
[6] = tested on: LOX IMVI; test: Cytotoxicity against human LOXIMVI cells after 48 hrs by SRB assay; conditions: for TGI: read-out: pTGI (converted)
Method in brief: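 NCI 60-cell five-dose screen. Cells grown in RPMI 1640 with 5% FBS and 2 mM glutamine, plated at 5000–40,000 cells/well, and preincubated 24 h at 37 °C in 5% CO2. Time-zero plates fixed with TCA. Five serial dilutions of DMSO stock added, then 48 h exposure. TCA fixation, 0.4% SRB staining, absorbance read at 515 nm. GI50 from [(Ti−Tz)/(C−Tz)]×100 = 50.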

[7] = tested on: LOX IMVI; test: Cytotoxicity against human LOXIMVI cells assessed as cell growth at 10 uM after 48 hrs by SRB assay relative to control; conditions: read-out: Activity; method in brief: as §2
[8] = tested on: ACHN; test: Cytotoxicity against human ACHN cells assessed as cell growth at 10 uM after 48 hrs by SRB assay relative to control; conditions: read-out: Activity; method in brief: as §2
[9] = tested on: T47D; test: Cytotoxicity against human T47D cells assessed as cell growth at 10 uM after 48 hrs by SRB assay relative to control; conditions: read-out: Activity; method in brief: as §1
[10] = tested on: MDA-MB-468; test: Cytotoxicity against human MDA-MB-468 cells assessed as cell growth at 10 uM after 48 hrs by SRB assay relative to control; conditions: MDA-MB-468, 48 h, read-out: Activity
[11] = tested on: OVCAR-4; test: Cytotoxicity against human OVCAR4 cells assessed as cell growth at 10 uM after 48 hrs by SRB assay relative to control; conditions: OVCAR-4, 48 h, read-out: Activity
[12] = tested on: SF-295; test: Cytotoxicity against human SF295 cells after 48 hrs by SRB assay; conditions: SF-295, 48 h; for TGI: read-out: pTGI (converted)
Method in brief: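 Five-dose screen, 10-fold or ½-log dilutions, compound stock in DMSO. Cells were in RPMI 1640 with 5% FBS and 2 mM glutamine at 5000–40,000 cells/well, preincubated 24 h, 37 °C, 5% CO₂, with a time-zero plate TCA-fixed. After 48 h drug exposure, cells were TCA-fixed and stained with 0.4% SRB, read at 515 nm. GI50, TGI and LC50 were derived from time-zero, control and test absorbances.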

[13] = tested on: HOP-62; test: Cytotoxicity against human HOP62 cells assessed as cell growth at 10 uM after 48 hrs by SRB assay relative to control; conditions: HOP-62, 48 h, read-out: Activity; method in brief: as §2
[14] = tested on: BT-549; test: Cytotoxicity against human BT549 cells assessed as cell growth at 10 uM after 48 hrs by SRB assay relative to control; conditions: BT-549, 48 h, read-out: Activity; method in brief: as §2
[15] = tested on: SK-MEL-5; test: Cytotoxicity against human SK-MEL-5 cells assessed as cell growth at 10 uM after 48 hrs by SRB assay relative to control; conditions: SK-MEL-5, 48 h, read-out: Activity
[16] = tested on: SN12C; test: Cytotoxicity against human SN12C cells assessed as cell growth at 10 uM after 48 hrs by SRB assay relative to control; conditions: read-out: Activity
[17] = tested on: 786-0; test: Cytotoxicity against human 786-0 cells assessed as cell growth at 10 uM after 48 hrs by SRB assay relative to control; conditions: 786-0, 48 h, read-out: Activity; method in brief: as §2
[18] = tested on: MCF7; test: Cytotoxicity against human MCF7 cells assessed as cell growth at 10 uM after 48 hrs by SRB assay relative to control; conditions: MCF7, 48 h, read-out: Activity; method in brief: as §2
[19] = tested on: MDA-MB-435; test: Cytotoxicity against human MDA-MB-435 cells assessed as cell growth at 10 uM after 48 hrs by SRB assay relative to control; conditions: MDA-MB-435, 48 h, read-out: Activity
[20] = tested on: U-251; test: Cytotoxicity against human U251 cells assessed as cell growth at 10 uM after 48 hrs by SRB assay relative to control; conditions: U-251, 48 h, read-out: Activity; method in brief: as §1
[21] = tested on: SK-MEL-28; test: Cytotoxicity against human SK-MEL-28 cells assessed as cell growth at 10 uM after 48 hrs by SRB assay relative to control; conditions: SK-MEL-28, 48 h, read-out: Activity
[22] = tested on: HCT-15; test: Cytotoxicity against human HCT15 cells assessed as cell growth at 10 uM after 48 hrs by SRB assay relative to control; conditions: HCT-15, 48 h, read-out: Activity; method in brief: as §2
[23] = tested on: HT-29; test: Cytotoxicity against human HT-29 cells assessed as cell growth at 10 uM after 48 hrs by SRB assay relative to control; conditions: HT-29, 48 h, read-out: Activity; method in brief: as §2
[24] = tested on: IGROV-1; test: Cytotoxicity against human IGROV1 cells assessed as cell growth at 10 uM after 48 hrs by SRB assay relative to control; conditions: IGROV-1, 48 h, read-out: Activity; method in brief: as §2
[25] = tested on: UACC-62; test: Cytotoxicity against human UACC62 cells assessed as cell growth at 10 uM after 48 hrs by SRB assay relative to control; conditions: UACC-62, 48 h, read-out: Activity; method in brief: as §1
[26] = tested on: NCI-H226; test: Cytotoxicity against human NCI-H226 cells assessed as cell growth at 10 uM after 48 hrs by SRB assay relative to control; conditions: NCI-H226, 48 h, read-out: Activity
[27] = tested on: SNB-19; test: Cytotoxicity against human SNB19 cells assessed as cell growth at 10 uM after 48 hrs by SRB assay relative to control; conditions: SNB-19, 48 h, read-out: Activity
[28] = tested on: SK-OV-3; test: Cytotoxicity against human SKOV3 cells assessed as cell growth at 10 uM after 48 hrs by SRB assay relative to control; conditions: SK-OV-3, 48 h, read-out: Activity
[29] = tested on: NCI-H460; test: Cytotoxicity against human NCI-H460 cells assessed as cell growth at 10 uM after 48 hrs by SRB assay relative to control; conditions: NCI-H460, 48 h, read-out: Activity

SMILES | growth at 10 µM [1] [%] | growth at 10 µM [2] [%] | growth at 10 µM [3] [%] | growth at 10 µM [4] [%] | growth at 10 µM [5] [%] | GI50 [6] [µM] | LC50 [6] [µM] | TGI [6] [µM] | growth at 10 µM [7] [%] | growth at 10 µM [8] [%] | growth at 10 µM [9] [%] | growth at 10 µM [10] [%] | growth at 10 µM [11] [%] | GI50 [12] [µM] | LC50 [12] [µM] | TGI [12] [µM] | growth at 10 µM [13] [%] | growth at 10 µM [15] [%] | growth at 10 µM [16] [%] | growth at 10 µM [17] [%] | further results
CSC1=Nc2c(c(C)c(-c3ccccc3)n2CCCCl)C2=NC(=O)CN12 | 105 | 86 | 85 | 79 | 78 | 4.17 | 50.1 | 17.4 | 50 | 88 | 72 | 47 | 76 | 4.07 | > 100 | 26.9 | 64 | 51 | 86 | 78 | growth at 10 µM [14]: 61%; growth at 10 µM [18]: 36%; growth at 10 µM [19]: -31%; growth at 10 µM [20]: 52%; growth at 10 µM [21]: 56%; growth at 10 µM [22]: 65%; growth at 10 µM [23]: 23%; growth at 10 µM [24]: 48%; growth at 10 µM [25]: 37%; growth at 10 µM [26]: 79%; growth at 10 µM [27]: 81%; growth at 10 µM [28]: 88%
CSC1=Nc2c(c(C)c(-c3ccccc3)n2CCCN2CCCCC2)C2=NC(=O)CC(C)N12 (centres undefined) | 49 | 83 | 11 | -87 | 63 | 3.02 | 35.5 | 12.9 | 42 | 67 | -2 | -19 | 44 | 2.57 | 69.2 | 10.2 | 82 | 10 | 45 | 80 | growth at 10 µM [18]: 14%; growth at 10 µM [19]: 26%; growth at 10 µM [20]: 12%; growth at 10 µM [21]: 43%; growth at 10 µM [22]: 81%; growth at 10 µM [23]: 21%; growth at 10 µM [24]: 23%; growth at 10 µM [25]: 54%; growth at 10 µM [29]: 38%; growth at 10 µM [26]: 69%; growth at 10 µM [27]: 20%; growth at 10 µM [28]: 27%
